# Experimental data published in ChEMBL document CHEMBL1124387, “Cardiotonic agents. 9. Synthesis and biological evaluation of a series of (E)-4,5-dihydro-6-[2-[4-(1H-imidazol-1-yl)phenyl]ethenyl]-3 (2H)-pyridazinones: a novel class of compounds with positive inotropic, antithrombotic, and vasodilatory activities for the treatment of congestive heart failure” (J Med Chem, 1989).
# Values joined by “and” are separate entries in the source; they are usually repeats but may differ in a detail not shown here. Equal entries are not always repeated.
# Experiments:
# [1] = system: Canis familiaris; assay: Hemodynamic activity in anesthetized dog as percent change from baseline (2271 mmHg/s) in left ventricular myocardial activity at 0.1 mg/kg administered intravenously; type: functional, Canis lupus familiaris, Heart left ventricle; conditions: route intravenous
# [2] = system: Canis familiaris; assay: Cardiovascular activity in presence of beta-adrenoceptor blockade in dogs as percent change in heart rate from base line (136 bpm) at 0.01 mg/kg; type: functional, Canis lupus familiaris
# [3] = system: Canis familiaris; assay: Cardiovascular activity in presence of beta-adrenoceptor blockade in dogs as percent change in left ventricular myocardial contractility from base line (1869 mmHg/s) at 0.01 mg/kg dose given 15 min after nadolol; type: functional, Canis lupus familiaris, Heart left ventricle
# [4] = system: Canis familiaris; assay: Cardiovascular activity in presence of beta-adrenoceptor blockade in dogs as percent change in forelimb vascular resistance from base line (5.23 mmHg/mL/min) at 0.01 mg/kg given 15 min after nadolol; type: functional, Canis lupus familiaris
# [5] = system: Canis familiaris; assay: Hemodynamic activity in anesthetized dog as percent change in left ventricular myocardial activity from baseline (2271 mmHg/s) at 0.01 mg/kg administered intravenously; type: functional, Canis lupus familiaris, Heart left ventricle; conditions: route intravenous
# Summary of the method: (§1)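 Acutely instrumented anesthetized dogs (n = 6), 30-min control period. Compound in 0.9% saline, or dilute HCl diluted with saline, at 0.1 mL/kg iv over 1 min. At least four ascending half-log doses, 10 min apart, one compound per animal. Recorded: LV dP/dtmax, heart rate, aortic pressure and forelimb resistance. Values are maximum response from control average ± SEM.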
# [6] = system: Canis familiaris; assay: Hemodynamic activity in anesthetized dog as percent change in left ventricular myocardial activity from baseline (2271 mmHg/s) at 0.03 mg/kg administered intravenously; type: functional, Canis lupus familiaris, Heart left ventricle; conditions: route intravenous; summary of the method: as §1
# [7] = system: Canis familiaris; assay: Hemodynamic activity in anesthetized dog as percent change in blood pressure from baseline (123 mmHg) at 0.001 mg/kg administered intravenously; type: functional, Canis lupus familiaris; conditions: route intravenous; summary of the method: as §1
# [8] = system: Canis familiaris; assay: Hemodynamic activity in anesthetized dog as percent change in blood pressure from baseline (123 mmHg) at 0.003 mg/kg administered intravenously; type: functional, Canis lupus familiaris; conditions: route intravenous; summary of the method: as §1
# [9] = system: Canis familiaris; assay: Hemodynamic activity in anesthetized dog as percent change in blood pressure from baseline (123 mmHg) at 0.03 mg/kg administered intravenously; type: functional, Canis lupus familiaris; conditions: route intravenous; summary of the method: as §1
# [10] = system: Canis familiaris; assay: Hemodynamic activity in anesthetized dog as percent change in blood pressure from baseline (123 mmHg) at 0.3 mg/kg administered intravenously; type: functional, Canis lupus familiaris; conditions: route intravenous; summary of the method: as §1
# [11] = system: Canis familiaris; assay: Hemodynamic activity in anesthetized dog as percent change in heart rate from baseline (152 bpm) at 0.01 mg/kg administered intravenously; type: functional, Canis lupus familiaris; conditions: route intravenous; summary of the method: as §1
# [12] = system: Canis familiaris; assay: Hemodynamic activity in anesthetized dog as percent change in heart rate from baseline (152 bpm) at 0.03 mg/kg administered intravenously; type: functional, Canis lupus familiaris; conditions: route intravenous; summary of the method: as §1
# [13] = system: Canis familiaris; assay: Hemodynamic activity in anesthetized dog as percent change in heart rate from baseline (152 bpm) at 0.1 mg/kg administered intravenously; type: functional, Canis lupus familiaris; conditions: route intravenous; summary of the method: as §1
# [14] = system: Canis familiaris; assay: Hemodynamic activity in anesthetized dog as percent change in heart rate from baseline (152 bpm) at 0.3 mg/kg administered intravenously; type: functional, Canis lupus familiaris; conditions: route intravenous; summary of the method: as §1
# [15] = system: Canis familiaris; assay: Hemodynamic activity in anesthetized dog as percent change in fore limb resistance from baseline (2.77 mmHg/mL/min) at 0.001 mg/kg administered intravenously; type: functional, Canis lupus familiaris; conditions: route intravenous; summary of the method: as §1
# [16] = system: Canis familiaris; assay: Hemodynamic activity in anesthetized dog as percent change in fore limb resistance from baseline (2.77 mmHg/mL/min) at 0.01 mg/kg administered intravenously; type: functional, Canis lupus familiaris; conditions: route intravenous; summary of the method: as §1
# [17] = system: Canis familiaris; assay: Hemodynamic activity in anesthetized dog as percent change in fore limb resistance from baseline (2.77 mmHg/mL/min) at 0.03 mg/kg administered intravenously; type: functional, Canis lupus familiaris; conditions: route intravenous; summary of the method: as §1
# [18] = system: Canis familiaris; assay: Hemodynamic activity in anesthetized dog as percent change in fore limb resistance from baseline (2.77 mmHg/mL/min) at 0.3 mg/kg administered intravenously; type: functional, Canis lupus familiaris; conditions: route intravenous; summary of the method: as §1
# [19] = system: Canis familiaris; assay: Hemodynamic activity in anesthetized dog as percent change in left ventricular myocardial activity from baseline (2271 mmHg/s) at 0.001 mg/kg administered intravenously; type: functional, Canis lupus familiaris, Heart left ventricle; conditions: route intravenous; summary of the method: as §1
# [20] = system: Canis familiaris; assay: Hemodynamic activity in anesthetized dog as percent change in left ventricular myocardial activity from baseline (2271 mmHg/s) at 0.003 mg/kg administered intravenously; type: functional, Canis lupus familiaris, Heart left ventricle; conditions: route intravenous; summary of the method: as §1
# [21] = species on record: Canis familiaris; assay: 50% increase in myocardial contractility (dP/dT max) in dogs; type: functional, Canis lupus familiaris, Myocardium; summary of the method: as §1
# [22] = system: Canis familiaris; assay: (§2) Decrease in thrombus weight in anesthetized dog coronary artery; type: functional, Canis lupus familiaris
# Summary of the method: (§3)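 Pentobarbital-anesthetized (32 mg/kg iv), ventilated dogs, allowed 30 min to stabilize. Continuous infusion of compound (1.0, 3.0 or 10.0 μg/kg/min) or saline began 15 min before 50 μA current was applied to an intraluminal electrode in the circumflex coronary artery. After 60 min of stimulation the animals were euthanized and the thrombus dissected and weighed. One treatment per animal.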
# [23] = system: Canis familiaris; assay: Percentage increase in left ventricular contractility in anesthetized dog; type: functional, Canis lupus familiaris, Heart left ventricle
# [24] = system: Canis familiaris; assay: Weight of thrombus after 60 min of 1 ug/kg/min; type: functional, Canis lupus familiaris; summary of the method: as §3
# [25] = system: Canis familiaris; assay: Weight of thrombus after 60 min of 10 ug/kg/min; type: functional, Canis lupus familiaris
# Summary of the method: (§4)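 Anesthetized adult dogs were given sodium pentobarbital (32 mg/kg iv), intubated and artificially respired, then allowed 30 min to stabilize after surgery. Circumflex coronary thrombosis was induced by delivering 50 μA through an intraluminal silver-coated copper electrode, which denuded the endothelium. Continuous drug or saline infusion began 15 min before current onset and ran throughout, with one treatment per animal. After 60 min of stimulation the thrombus was dissected and weighed.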
# [26] = system: Canis familiaris; assay: Weight of thrombus after 60 min of 3 ug/kg/min; type: functional, Canis lupus familiaris; summary of the method: as §4
# [27] = species on record: Homo sapiens; assay: In vitro inhibition of ADP stimulated platelet aggregation in human thrombocyte enriched plasma; type: functional
# Summary of the method: (§5)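 Human platelet-rich plasma from aspirin/NSAID-free donors, adjusted to 250 000 platelets/μL with platelet-poor plasma. Drug in DMSO/saline (1% DMSO final) was added before ADP or collagen, with doses set by titration. Read-out was aggregation extent (ADP, curve height) or rate (collagen, major slope) as % of saline control.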
# [28] = species on record: Homo sapiens; assay: In vitro inhibition of collagen stimulated platelet aggregation in human thrombocyte enriched plasma; type: functional; summary of the method: as §5
# [29] = target: Phosphodiesterase 3 (Homo sapiens, UniProt Q14432+Q13370); assay: Inhibition of phosphodiesterase 3 from human platelets at 1*10e-7-1*10e-4 M
# Summary of the method: (§6)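 Fraction III cAMP-PDE from guinea pig heart or human platelets. Substrate [3H]cyclic AMP 1.0 μM at 30°C, with hydrolysis held to ≤10-20% and kept linear over 30 min. Compounds in DMSO, 2.5% final.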
# [30] = Inhibition of phosphodiesterase 3 from guinea pig cardiac tissue at 1*10e-7-1*10e-4 M; parameters: species or system Cavia porcellus; summary of the method: as §6
# [31] = system: Canis familiaris; assay: as §2; type: functional, Canis lupus familiaris; summary of the method: as §3; remark: listed apart in the source
# [32] = species on record: Homo sapiens; assay: In vitro inhibition of ADP stimulated platelet aggregation in human whole blood; type: functional
# Summary of the method: (§7)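 Human whole blood from aspirin/NSAID-free fasted donors, read by impedance aggregometry 5 min after adding ADP or collagen. Aggregation expressed as % of control (2-6 replicates), plotted against log drug concentration; IC50 obtained by extrapolation.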
# [33] = species on record: Homo sapiens; assay: In vitro inhibition of collagen stimulated platelet aggregation in human whole blood; type: functional; summary of the method: as §7
# [34] = system: Canis familiaris; assay: Cardiovascular activity in presence of beta-adrenoceptor blockade in dogs as percent change in blood pressure from base line (116/94 mmHg) at 0.01 mg/kg dose before nadolol administration; -9/-11
# [35] = system: Canis familiaris; assay: Cardiovascular activity in presence of beta-adrenoceptor blockade in dogs as percent change in left ventricular myocardial contractility from base line (2327 mmHg/s) at 0.01 mg/kg dose before nadolol administration
smiles,measurement,setting,value
CC1CC(=O)NN=C1/C=C/c1ccc(-n2ccnc2)cc1.Cl (stereo not given),Change,[1],134%
same,Change,[2],18%
same,Change,[3],25%
same,Change,[4],-13%
same,Change,[5],65%
same,Change,[6],117%
same,Change,[7],-2%
same,Change,[8],-5%
same,Change,[9],-24%
same,Change,[10],-40%
same,Change,[11],12%
same,Change,[12],23%
same,Change,[13],28%
same,Change,[14],33%
same,Change,[15],0.3%
same,Change,[16],-36%
same,Change,[17],-49%
same,Change,[18],-54%
same,Change,[19],2%
same,Change,[20],19%
same,Dose,[21],8 µg/kg
same,Inhibition,[22],40%
same,Increase,[23],77% and 103%
same,Thrombus weight,[24],10.7 mg
same,Thrombus weight,[25],10 mg
same,Thrombus weight,[26],6.3 mg
same,IC50,[27],300 nM
same,IC50,[28],30 nM
same,IC50,[29],77 nM
same,IC50,[30],250 nM
same,Inhibition,[31],65% and 44%
same,IC50,[32],90 nM
same,IC50,[33],1.5 nM
same,Change,[34],-9%
same,Change,[35],56%
